# High-throughput results as filed in PubChem.
# Cneo AK release: Cryptococcus neoformans lysis via adenylate kinase release. C. neoformans lysis, adenylate kinase release luminescence, 4 h; normalised: neutral wells 0, clomiphene wells 100. lysis activity, % at 15 µM. 360,000 compounds, 0.2% hits. AID 651654;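 active = mean lysis activity across replicates of at least 80%, whatever share of replicates individually reach that level; inactive = mean lysis activity below 80%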
#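 read-out = cell lysis signal | test system = log-phase Cryptococcus neoformans yeast cells | input = cells at 5 × 10^6 per mL | medium = fresh YPD growth medium | signal = luminescent adenylate kinase detection reagent | timing = 4 h at 37 °C static, read 1 h later | dosing = single dose | controls = Clomiphene as positive lysis control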
# DENV2 CPE: inhibitors of DENV2 cytopathic effect; 350,000 compounds, 1.7% hits; CPE inhibition, % at 9.99 µM; DENV2-infected cells, cytopathic effect rescue, plate reader; in the data active = CPE inhibition above about 20%, passing the limit was not always enough; inconclusive = no clear call, values can overlap the other calls; tested in BHK-21 cells;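 note: 0% = median of neutral control wells and 100% = median of positive control wells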
# PDI inh: inhibitors of human protein disulfide isomerase. P07237. PDI insulin aggregation turbidity, A650, 90 min. inhibition, % at 10 µM. 350,000 compounds, 0.052% hits;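 active = mean inhibition across replicates of 30% or more, whatever share of single replicates reach that level; inconclusive = mean inhibition below 30% while every single replicate reaches 30%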
# F508del corr: correctors of CFTR F508del function in bronchial epithelial cells. CFBE cells, YFP halide quenching; stimulated with forskolin plus potentiator P3; % fluorescence drop versus neutral controls. 350,000 compounds, 0.36% hits. activity (quench increase), % at 7.58 µM. AID 720511;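 active = mean added fluorescence quench of at least 8% versus neutral control, with both replicates also reaching 8%; inconclusive = only one of the mean or replicate conditions met; inactive = mean below 8% and not both replicates reaching 8%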;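 note: cells transiently co-express mutant CFTR-F508del with the halide-sensitive YFP; corrector assay measuring rescue of mutant channel to the surface after 24 h compound exposure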
# ERp5 inh: inhibitors of human ERp5; inhibition, % at 9.99 µM; Q15084; ERp5 insulin aggregation, absorbance 650 nm, 90 min; 350,000 compounds, 0.05% hits;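 active = mean replicate inhibition above about 25%, with every replicate also reaching it, limit read from the data, passing the limit was not always enough; inconclusive = only one of those two criteria met; inactive = neither criterion met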
# Target sequence (Q15084 whole entry, looked up): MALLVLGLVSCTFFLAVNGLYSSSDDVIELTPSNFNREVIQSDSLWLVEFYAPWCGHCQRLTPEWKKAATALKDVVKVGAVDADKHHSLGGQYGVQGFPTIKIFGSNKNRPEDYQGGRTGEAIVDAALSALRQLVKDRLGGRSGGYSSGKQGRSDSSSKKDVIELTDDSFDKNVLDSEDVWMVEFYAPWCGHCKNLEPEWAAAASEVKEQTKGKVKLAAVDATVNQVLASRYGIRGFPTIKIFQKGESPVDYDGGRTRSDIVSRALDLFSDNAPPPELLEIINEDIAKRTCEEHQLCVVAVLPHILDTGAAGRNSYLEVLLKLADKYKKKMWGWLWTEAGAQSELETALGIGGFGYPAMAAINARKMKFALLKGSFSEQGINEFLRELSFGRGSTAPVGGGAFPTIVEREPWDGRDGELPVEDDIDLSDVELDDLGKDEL
# C2C12 statin: protects C2C12 myotubes from simvastatin toxicity | rescue of ATP level, % at 7.49 µM | 330,000 compounds, 0.78% hits | AID 602340 | ATP luminescence, 48 h; scaled: DMSO 0, geranylgeraniol control 100;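 active = mean ATP rescue above about 67%, or every replicate alone reaching that limit, limit read from the data, passing the limit was not always enough; inconclusive = no clear call, values can overlap the other calls; inactive = mean under the limit and some replicate under it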;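 note: myotubes were challenged with 10 µM simvastatin during compound exposure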
# Numbers without * were called inactive; ? = inconclusive; / = no result given; ! = a repeat was not active. This is a sample that favours compounds with a hit; in the whole collection about 2.3% have one here.
SMILES,Cneo AK release,DENV2 CPE,PDI inh,F508del corr,ERp5 inh,C2C12 statin
C[C@H]1CN([C@@H](C)CO)C(=O)c2cccc(NC(=O)Nc3ccc(C(F)(F)F)cc3)c2O[C@@H]1CN(C)S(=O)(=O)c1ccc(Cl)cc1,-1.6,?,-2.2,0.8,4.6,112.6*!
Cc1cc(C)nc(NC(=NCCc2c[nH]c3ccccc23)NC(=O)c2ccco2)n1,/,/,1.8,/,/,128.0*
COc1ccc(S(=O)(=O)Nc2ccccc2C(=O)NC(C)(C)C)cc1OC,0.1,/,4.2,/,/,123.3*
CC1(C(=O)NS(=O)(=O)c2ccc(Cl)cc2)CCN1C(=O)COc1ccc(Cl)cc1 (stereo not drawn),1.9,1.5,-9.8,1.4,-7.4,1.2
Cc1ccccc1-c1ccc([C@H]2[C@@H](CO)N3CCCCN(CC4CC4)C[C@H]23)cc1,49.1,16.8,/,-3.3,-5.1,7.0
CC(C)NC(=O)N1[C@H](C(=O)N2CCC(Cc3ccccc3)CC2)[C@@H](CO)[C@@H]2Cn3c(cccc3=O)[C@@H]21,2.6,26.0*,/,-1.1,-2.8,-1.0
Cc1ccnc(NC(=O)c2ccc(Cl)c(S(=O)(=O)N3CCCCC3)c2)c1,-0.3,4.5,-2.8,-1.2,1.1,-4.3
CC(C)CC#Cc1cnc2c(c1)C(=O)N([C@H](C)CO)C[C@@H](C)[C@H](CN(C)C(=O)Cc1ccccc1)O2,-3.3,2.1,/,-2.2,2.8,100.9*
Cc1cc(C)cc(NC(=O)c2ccc(CSc3nnc(C)s3)cc2)c1,0.6,/,-7.2,/,/,122.0*
COc1ccc(C(=O)c2sc(Nc3ccccc3)nc2N)cc1,-8.1,4.9,-6.6,5.3,0.8,78.1*
CO[C@@H]1CN(C)C(=O)c2ccc(NC(=O)C3CCOCC3)cc2OC[C@@H](C)N(CC2CCCCC2)C[C@H]1C,2.5,53.7*,/,0.4,-1.8,7.6
Cc1noc(C)c1S(=O)(=O)Nc1ccc2c(c1)CC(=O)N([C@H](C)CO)C[C@@H](C)[C@H](CN(C)Cc1ccc(-c3ccccc3)cc1)O2,/,4.8,/,0.9,1.6,111.0*
Cc1noc(C)c1NC(=O)Nc1ccc2c(c1)C(=O)N([C@H](C)CO)C[C@H](C)[C@@H](CN(C)C(=O)Nc1ccc(F)cc1)OCCCC[C@H](C)O2,-2.7,4.7,/,-4.5,-6.3,-6.9
O=C(Nc1ccc2c(c1)[C@H]1C[C@H](CC(=O)N3CCc4ccccc4C3)O[C@@H](CO)[C@H]1O2)C1CCOCC1,2.2,5.6,/,4.7,15.0,-4.9
CO[C@@H]1CN(C)C(=O)c2cc(NC(=O)C3CCCC3)ccc2OC[C@H](C)N(CCC(F)(F)F)C[C@H]1C,2.6,0.2,/,3.0,-1.9,3.7
C[C@H](CO)N1C[C@H](C)[C@H](CN(C)C)Oc2cc(-c3ccc(F)cc3)ccc2S1(=O)=O,13.2,2.3,/,-1.0,3.8,-4.2
Cc1ccc(C)c(OCCCCN2CCCCC2)c1,-1.1,55.2*,-0.3,0.6,-1.2,5.5
CC(C)NC(=O)N(C)C[C@H]1Oc2ccc(NC(=O)Nc3ccc(F)cc3)cc2CC(=O)N([C@@H](C)CO)C[C@H]1C,-1.9,0.6,/,1.5,7.1,-13.0
CC(C)NC(=O)N1CCCCN2[C@H](CO)[C@@H](c3ccc(C#CC4CC4)cc3)[C@H]2C1,1.3,38.8*,/,0.2,0.7,29.3
C[C@@H]1CCCCO[C@H](CN(C)C)[C@H](C)CN([C@H](C)CO)C(=O)c2cc(NC(=O)Nc3cccc4ccccc34)ccc2O1,5.4,74.0*,/,-1.6,3.3,-349.3
Cc1nnc(Nc2ccc(O)cc2)[nH]c1=O,0.2,-7.4,-5.5,1.4,3.9,106.6*
O=C(NCC[C@@H]1CC[C@@H](NS(=O)(=O)c2cccc(F)c2)[C@@H](CO)O1)c1cnccn1,-1.5,-4.5,/,0.6,-0.8,-3.9
C[C@H](CO)N1C[C@H](C)[C@@H](CN(C)Cc2ccccc2)Oc2c(NS(=O)(=O)c3cn(C)cn3)cccc2C1=O,-2.3,29.7*!,3.4,-0.7,2.8,-7.5
CC(C)(C)[S@](=O)N1Cc2cc(C(=O)N3CCCCC3)nc(-c3cccc(C4=CCCC4)c3)c2[C@@H]1CCO,/,26.1*,/,0.6,-4.7,/
CS(=O)(=O)Nc1ccc2c(c1)[C@H]1C[C@@H](CC(=O)NCCN3CCCCC3)O[C@@H](CO)[C@H]1O2,-2.1,-0.8,/,1.1,4.4,8.9
SMILES,Cneo AK release,DENV2 CPE,PDI inh,F508del corr,ERp5 inh,C2C12 statin
Cn1cnc(S(=O)(=O)N[C@H]2CC[C@@H](CC(=O)NCC3CCCCC3)O[C@@H]2CO)c1,50.3,-0.6,/,3.1,-3.5,-11.7
Cc1cc(N/N=C/c2ccccc2O)c2ccccc2n1,-0.6,16.0,-9.2,15.9*,3.2,-9.8
CC(=O)N1CCN(C(=O)c2ccc3c(c2)S(=O)(=O)c2ccccc2C3=O)CC1,-0.9,0.5,4.5,-1.3,-2.4,-0.7
COc1ccc(NC(=O)N(C)C[C@H]2Oc3ccc(NC(=O)C4CC4)cc3C(=O)N([C@H](C)CO)C[C@H]2C)cc1,-5.0,1.4,/,2.5,-7.1,-4.0
COc1cc(OC)c(CNS(=O)(=O)c2ccc(Br)cc2)c(OC)c1,6.1,-12.3,/,-0.3,0.8,/
COc1ccc(NC(=O)Nc2ccc3c(c2)C(=O)N([C@H](C)CO)C[C@@H](C)[C@@H](CN(C)C(=O)Nc2ccc(C(F)(F)F)cc2)O3)cc1,-0.4,-6.9,/,0.4,-2.7,-1.7
C[C@H]1CN([C@@H](C)CO)C(=O)c2cccc(NC(=O)C3CCCCC3)c2O[C@H]1CN(C)C(=O)Nc1ccc2c(c1)OCO2,-0.1,-0.1,/,-4.6,3.4,-45.3
CNC[C@H]1OCCCC[C@@H](C)Oc2ccc(NC(=O)Nc3c(C)noc3C)cc2C(=O)N([C@H](C)CO)C[C@@H]1C,/,/,/,-2.7,/,13.4
COc1ccc(CN2CCN(C(=O)c3cccs3)CC2)cc1Br,-2.5,/,-0.4,/,/,156.8*
O=C(c1cccc(F)c1)N1C[C@@H]2[C@H](c3ccccc31)[C@@H](CO)N2C(=O)c1cccc(F)c1,56.5,8.8,/,-1.1,3.5,1.7
C[C@H](CO)N1C[C@H](C)[C@@H](CN(C)Cc2ccc(C(F)(F)F)cc2)OCCCC[C@H](C)Oc2ccc(NC(=O)CCC(F)(F)F)cc2C1=O,6.1,6.2,/,2.5,-0.7,-9.0
Cn1c(=O)c2c(nc(Oc3ccccc3)n2C)n(C)c1=O,6.6,/,4.8,/,/,141.5*
CN(CC(=O)NCc1ccco1)CC(=O)Nc1cc(S(C)(=O)=O)ccc1Cl,2.4,-5.6,1.4,-2.6,2.9,6.3
O=C1C[C@@H](c2ccc(O[C@@H]3O[C@H](CO)[C@@H](O)[C@H](O)[C@H]3O)cc2)Oc2cc(O)ccc21,1.8,/,35.7*,-1.5,3.2,4.8
O=C(c1cccc(F)c1)N1C[C@@H]2[C@H](c3ccccc31)[C@H](CO)N2C(=O)C1CC1,-3.9,31.6*,/,3.6,3.4,-0.9
